The source of these data is ChEMBL document CHEMBL3351306, “Physicochemical property-driven optimization of diarylaniline compounds as potent HIV-1 non-nucleoside reverse transcriptase inhibitors” (Bioorg Med Chem Lett, 2014).

Values after ≈ are worked out from the molar mass of the structure shown.

Data set [1] relates to Human immunodeficiency virus 1. The data set is described as follows: Antiviral activity against drug-resistant HIV1 A17 expressing K103N/Y181C mutant infected in human MT2 cells assessed as inhibition of viral replication. The settings on record: Human immunodeficiency virus 1, A17, MT2.
Data set [2] is described as follows: Selectivity index, ratio of CC50 for human MT2 cells to EC50 for wild type HIV1 3B. In kind it is toxicity, cell-based. The settings on record: read-out: Selectivity Index. In outline:
(§1)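 Run in MT-2 cells, at least in triplicate, reported as mean ± SD; the paired antiviral measurement used wild-type HIV-1 IIIB replication in MT-2 cells.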

The test system of data set [3] is Human immunodeficiency virus 1. The data set is described as follows: Antiviral activity against wild type HIV1 3B infected in human MT2 cells assessed as inhibition of viral replication. In kind it is functional, organism-based. To be noted: Human immunodeficiency virus 1, 3B.
Data set [4] relates to MT2. As to the kind of experiment: Cytotoxicity against human MT2 cells assessed as cell viability. In kind it is cell-based. In outline: as §1
The test system of data set [5] is Human immunodeficiency virus 1. The data set is described as follows: Fold resistance, ratio of EC50 for HIV1 A17 expressing K103N/Y181C mutant infected in human MT2 cells to EC50 for wild-type HIV1 3B infected in human MT2 cells. In kind it is functional.
A short description of data set [6]: Lipophilicity, log P of the compound by HPLC analysis. In kind it is physicochemical. In outline:
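Log P determined experimentally by HPLC at pH 7.4.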

A short description of data set [7]: Aqueous solubility of the compound at pH 2 by HPLC analysis. In kind it is physicochemical. The settings on record: buffer. The essentials:
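Solubility in aqueous buffer at pH 2.0, chosen to mimic stomach conditions; dissolved compound quantified by HPLC.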

Data set [8] is described as follows: Aqueous solubility of the compound at pH 7.4 by HPLC analysis. In kind it is physicochemical. The settings on record: buffer. In outline: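 Solubility in aqueous buffer at pH 7.4, chosen to mimic plasma conditions; dissolved compound quantified by HPLC.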

Take `Cc1cc(C#N)cc(C)c1Oc1cc(Nc2ccc(C#N)cc2)c(N)cc1CN1CCN(C)CC1`: the values for the EC50 in data set [1] and in data set [3] were more than 2000 nM and 170 nM, respectively. Further, the selectivity ratio in data set [2] turned out to be 570. Besides, the CC50 in data set [4] came out at 96.9 µM. Also, in data set [5], the “Ratio EC50” value is reported as more than 11.8.
Regarding `CNCc1cc(N)c(Nc2ccc(C#N)cc2)cc1Oc1c(C)cc(C#N)cc1C`, the EC50 in data set [1] came to 115 nM; in data set [3] it was 9.94 nM. The same compound returned a logP in data set [6] of 1.86. Besides, the selectivity ratio in data set [2] was 1280. Further, in data set [4], the CC50 was determined as 12.7 µM. Besides, the solubility was 263 µg/mL (≈ 662 µM) in data set [7] and 159 µg/mL (≈ 400 µM) in data set [8]. Besides, the “Ratio EC50” value in data set [5] is 11.6.
For the compound `Cc1cc(C#N)cc(C)c1Oc1cc(Nc2ccc(C#N)cc2)c(N)cc1CNCCCO`, the figures for the EC50 in data set [1] and in data set [3] were more than 2000 nM and 6.1 nM, respectively. The compound also displayed a log partition coefficient (logP) in data set [6] of 1.81. Besides, the selectivity ratio in data set [2] worked out at 2480. The CC50 in data set [4] amounted to 15.1 µM. Moreover, the figures for the solubility in data set [7] and in data set [8] were 290 µg/mL (≈ 657 µM) and 236 µg/mL (≈ 534 µM), respectively. For the same compound, in data set [5], the “Ratio EC50” value is reported as more than 328.
For `COCc1cc(N)c(Nc2ccc(C#N)cc2)cc1Oc1c(C)cc(C#N)cc1C`, the EC50 stood at 298 nM in data set [1] and 3.54 nM in data set [3]. The same compound gave a logP in data set [6] of 3.84. The selectivity ratio in data set [2] was found to be 41200. Moreover, the CC50 in data set [4] amounted to 146 µM. Besides, the solubility in data set [7] is 3.75 µg/mL (≈ 9.41 µM); in data set [8], 0.07 µg/mL (≈ 0.176 µM). Moreover, in data set [5], the “Ratio EC50” value is listed as 84.2.
With `Cc1cc(C#N)cc(C)c1Oc1cc(Nc2ccc(C#N)cc2)c(N)cc1COC(C)C`, the EC50 in data set [1] stood at 315 nM; in data set [3] it was 14 nM. Also, the selectivity ratio in data set [2] amounted to 6390. In addition, the CC50 in data set [4] came out at 89.4 µM. Also, the “Ratio EC50” value in data set [5] came to 22.5.
Regarding `CC(=O)OCc1cc(N)c(Nc2ccc(C#N)cc2)cc1Oc1c(C)cc(CCC#N)cc1C`, the EC50 in data set [1] turned out to be 4.92 nM; in data set [3], 0.96 nM. This compound also had a log partition coefficient (logP) in data set [6] of 2.84. Moreover, the selectivity ratio in data set [2] came out at 46700. For the same compound, in data set [4], the half-maximal cytotoxic concentration (CC50) turned out to be 44.8 µM. Moreover, the solubility was 2.63 µg/mL (≈ 5.79 µM) in data set [7] and 1.86 µg/mL (≈ 4.09 µM) in data set [8]. Also, the “Ratio EC50” value in data set [5] came to 5.1.
Consider `Cc1cc(/C=C/C#N)cc(C)c1Nc1ccnc(Nc2ccc(C#N)cc2)n1` [RILPIVIRINE], for which the logP in data set [6] (read-out: logP) was more than 5. Also, in data set [4], the CC50 was found to be 90.7 µM.
For the compound `COCc1cc(N)c(Nc2ccc(C#N)cc2)cc1Oc1c(C)cc(/C=C/C#N)cc1C`, the EC50 in data set [1] amounted to 14.7 nM; in data set [3], 5.74 nM. This compound displayed a lipophilicity (logP) in data set [6] of 4.13. For the same compound, the selectivity ratio in data set [2] stood at 8760. Besides, the CC50 in data set [4] is 50.3 µM. Besides, the solubility in data set [7] is 1.7 µg/mL (≈ 4 µM); in data set [8] it was 0.11 µg/mL (≈ 0.259 µM). The “Ratio EC50” value in data set [5] was 2.6.
Regarding `COCc1cc(N)c(Nc2ccc(C#N)cc2)cc1Oc1c(C)cc(CCC#N)cc1C`, the EC50 in data set [1] amounted to 2.95 nM; in data set [3], 3.25 nM. This compound showed a logP in data set [6] of 3.25. Besides, the selectivity ratio in data set [2] was more than 61500. In addition, the solubility in data set [7] was 1.82 µg/mL (≈ 4.27 µM); in data set [8] it was 0.66 µg/mL (≈ 1.55 µM). For the same compound, the “Ratio EC50” value in data set [5] came to 0.91.
For `CC(=O)OCc1cc(N)c(Nc2ccc(C#N)cc2)cc1Oc1c(C)cc(/C=C/C#N)cc1C`, the EC50 is 36.5 nM in data set [1] and 0.82 nM in data set [3]. This compound registered a lipophilicity (logP) in data set [6] of 4.48. In data set [2], the selectivity ratio is 117000. Further, the CC50 in data set [4] was 96.3 µM. The solubility in data set [7] worked out at 1.87 µg/mL (≈ 4.13 µM); in data set [8] it was 0.49 µg/mL (≈ 1.08 µM). Moreover, the “Ratio EC50” value in data set [5] was determined as 44.5.
Regarding `Cc1cc(C#N)cc(C)c1Oc1cc(Nc2ccc(C#N)cc2)c(N)cc1CNC1CC1`, the EC50 is 130 nM in data set [1] and 10.6 nM in data set [3]. Besides, in data set [6], the logP came out at 3.84. Besides, in data set [2], the selectivity ratio worked out at 1140. The CC50 in data set [4] is 12.1 µM. Also, the solubility in data set [7] turned out to be 286 µg/mL (≈ 675 µM); in data set [8], 13 µg/mL (≈ 30.7 µM). Moreover, the “Ratio EC50” value in data set [5] was 12.3.
For the compound `CC(=O)OCc1cc(N)c(Nc2ccc(C#N)cc2)cc1Oc1c(C)cc(C#N)cc1C`, the concentration for a half-maximal effect (EC50) in data set [1] came out at 374 nM; in data set [3], 1.06 nM. The compound also displayed a logP in data set [6] of 4.4. Besides, the selectivity ratio in data set [2] was found to be 107000. Besides, the 50% cytotoxic concentration (CC50) in data set [4] worked out at 113 µM. Also, the solubility was found to be 16.7 µg/mL (≈ 39.2 µM) in data set [7] and 0.2 µg/mL (≈ 0.469 µM) in data set [8]. Besides, in data set [5], the “Ratio EC50” value is 353.
Take `Cc1cc(C#N)cc(C)c1Oc1cc(Nc2ccc(C#N)cc2)c(N)cc1CO`: the EC50 in data set [1] was found to be 33.1 nM; in data set [3], 1.07 nM. The compound further had a logP in data set [6] of 3.57. In data set [2], the selectivity ratio worked out at 114000. Further, the CC50 in data set [4] is 122 µM. Besides, the values for the solubility in data set [7] and in data set [8] were 9.12 µg/mL (≈ 23.7 µM) and 0.86 µg/mL (≈ 2.24 µM), respectively. Also, the “Ratio EC50” value in data set [5] was 30.9.

A word on the EC50: it is the concentration at which the effect is half-maximal. In general, CC50 refers to the concentration giving 50% cytotoxicity. Broadly, the logP is a log measure of how a compound divides between an organic and an aqueous phase. In general, solubility refers to how much of the substance goes into solution per volume. Read a low solubility as a poorly soluble substance.
